Assay results reported in PubChem BioAssay AID504775 (Broad Institute, 2011).
In all, about 320,000 compounds went through this assay and about 310 (0.097%) were called active. The list comes from a sample in which actives are over-represented; it also holds similar structures and randomly drawn compounds. A number with no mark means an inactive call.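 Rule for the calls: active = mean replicate activation of at least 60% and every replicate at or above 60%; inconclusive = mean or all-replicate condition met, but not both; inactive = mean below 60% and not all replicates reaching 60%.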

Experiment: activators of SR-BI mediated DiI-HDL uptake, primary screen, ldlA[mSR-BI] CHO cells, DiI fluorescence (AID 504775);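 note: 0% = median plate neutral-control signal and 100% = twice that signal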
Conditions: 3 h, at 12.5 µM, active compounds read high, 100 = double the neutral-control signal
Method in brief: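 System: LDL receptor-deficient CHO ldlA cells overexpressing murine SR-BI | Timing: 3 h uptake period with compound, 37 °C | Medium: HEPES-buffered (25 mM, pH 7.4) F12 plus 0.5% BSA | Dosing: Single-point compound dose | Signal: Bottom-read fluorescence, 550/595 nm | Read-out: Retained DiI signal reflecting DiI-HDL uptake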

Row | Compound | activation
1 | c1ccc2cc3c(NCCN4CCOCC4)ccnc3cc2c1 | 30.5%
2 | Cc1ccc(OCCNC(=O)c2cccc(S(=O)(=O)N3CCN(Cc4ccccc4)CC3)c2)cc1 | -20.6%
3 | NC(=O)C1(Nc2ccc([N+](=O)[O-])cc2)CCCC1 | -13.2%
4 | COc1ccc(C2NCCCC2c2ccccc2)cc1 (stereo not drawn) | -26.9%
5 | COC(=O)C1CC2=C(CC(C)(C)CC2=O)N(c2ccccc2)C1=O (stereo not drawn) | 15.5%
6 | CCOC(=O)C(Cc1ccc(N)cc1)N1C(=O)c2ccccc2C1=O (stereo not drawn) | -16%
7 | CCCCNCCS(=O)(=O)NCc1ccccc1 | 2.76%
8 | CN(CCc1ccccc1)C(=O)c1cccc(NC(=O)Cc2cccc(NC(=O)C3CCCN(C(=O)CCc4ccccc4)C3)c2)c1 (stereo not drawn) | -78.5%
9 | CCCN(CCC)S(=O)(=O)c1cc2c(cc1Br)CCN2C(=O)CC | -7.1%
10 | COc1ccc(-c2sc3ccccc3c2-c2ccc(OCCN3CCOCC3)cc2)cc1 | -39.3%
11 | O=[N+]([O-])c1ccc(N2CCOCC2)cc1 | -9.57%
12 | CCOC(=O)[C@H]1[C@H]2COc3ccc(Cl)cc3[C@@H]2N2C(=O)c3cc(C)ccc3NC(=O)[C@@]12C | 5.05%
13 | COC(=O)CC(CC(=O)OC)n1cccc1 | 7.62%
14 | C/C(=N\Nc1ccc(Cl)nn1)c1ccccc1O | 7.73%
15 | O=C(O)c1ccc([N+](=O)[O-])cc1Sc1ccsc1 | -7.71%
16 | Nc1ccc2c(c1)C(=Cc1cccnc1)c1ccccc1-2 | -10.7%
17 | CCOC(=O)c1c(C)[nH]c(C(=O)OCC(=O)c2ccc(OC)cc2OC)c1C | -45.7%
18 | C=CC(=O)Nc1ccc(Nc2ccnc(Nc3ccc(N4CCN(C)CC4)cc3)n2)cc1 | -5.16%
19 | COc1cc2c(cc1OC)C1C(=O)c3cc(OS(C)(=O)=O)c(OC)cc3C1N(C)C2=O (stereo not drawn) | 1.01%
20 | O=C1CC(c2ccccc2)C(c2ccccc2)=NN1 (stereo not drawn) | 1.49%
21 | C#CCOCCOCCOCCNc1nc(N2CCN(C(=O)Cn3cc(CCO)nn3)CC2)nc(N2CCN(C(=O)Cn3cc(CCCN=C(N)N)nn3)CC2)n1 | 17.5%
22 | CC(C)C(c1nnnn1CCc1ccccc1)N1CCN(C(=O)c2ccco2)CC1 (stereo not drawn) | 424% (active)
23 | CCOC(=O)CCC(NC(=O)c1ccc(CNc2nc3cc(C(F)(F)F)ccc3nc2C(=O)OCC)cc1)C(=O)OCC (stereo not drawn) | -43.7%
24 | NC(=O)C1CCN(C(=O)c2cc(S(=O)(=O)N3CCN(c4ccccc4)CC3)ccc2Cl)CC1 | 3.45%
25 | Nc1ccc2c(c1)C(O)c1ccc(Cl)cc1-2 (stereo not drawn) | 14.5%

Row | Compound | activation
26 | O=C1OC(Cc2ccccc2)C(c2ccccc2)C1=O (stereo not drawn) | 5.71%
27 | COc1ccc(S(=O)(=O)N2CCc3ccccc32)cc1C(=O)Nc1cc(S(C)(=O)=O)ccc1Cl | -27.5%
28 | CCC(CC)c1nnc(NC(=O)C2=COCCO2)s1 | 9.84%
29 | COc1ccc(CC(=O)N[C@@H]2c3cc(OC)c(OC)cc3C[C@H]2OCc2ccccc2)cc1 | -26.8%
30 | CC(C)=CCc1ccc(O)c(=O)cc1C(C)C | -12.4%
31 | N#CC1=C(N)Oc2cc(N)ccc2C1c1ccccc1 (stereo not drawn) | 23.9%
32 | CN(Cc1ccccc1)C(=O)c1ccc(NC2=NC3CS(=O)(=O)CC3S2)cc1 (stereo not drawn) | -2.73%
33 | CC(C)(C)OC(=O)N(Cc1ccccc1)Cc1ccc(OCc2cccc(NC(=O)c3ccccc3)c2)cc1 | -30.4%
34 | Cc1ccccc1N1CCN(C(=O)c2cccnc2)CC1 | 2.45%
35 | COc1cc(C(=O)N2CCN(S(=O)(=O)c3ccc(C(C)C)cc3)CC2)ccc1OCC(=O)N1CCOCC1 | 10.9%
36 | COc1ccc(/C=C/C(=O)OCC(=O)N2CCN(S(=O)(=O)c3ccc(C)cc3C)CC2)cc1OC | -71.9%
37 | Cc1nn(-c2ncccn2)c2c1C(=O)CC(C)(C)C2Br (stereo not drawn) | -6.98%
38 | Cc1ccc(S(=O)(=O)CCC(=O)OCC(=O)N(C)Cc2ccccc2)cc1 | 31.8%
39 | CCCCN1CC(CO)Oc2cccc(F)c2S1(=O)=O (stereo not drawn) | 10.7%
40 | Cc1nc2ccc(N)nc2nc1C | -22.1%
41 | O=C1/C(=C\c2ccc([N+](=O)[O-])cc2)CS(=O)(=O)C/C1=C/c1ccc([N+](=O)[O-])cc1 | -17.7%
42 | CCCN(CC(=O)Nc1ccc(C(N)=O)cc1)CC(=O)Nc1ccccc1C | 13.5%
43 | CN1C(c2ccc(F)cc2)=CS/C1=C(/C#N)c1nnc2n1-c1ccccc1SC2 | -32.2%
44 | COc1ccc(C(C(=O)NC2CCCCC2)N(C(=O)c2snc(C(N)=O)c2N)c2ccccc2OC)cc1 (stereo not drawn) | 13.6%
45 | COc1ccc(/C=C2/CCCc3ccccc3C2=O)cc1 | -12.7%
46 | COC1=CC(=O)OC(c2ccc(OC)cc2)C1 (stereo not drawn) | 14.1%
47 | C[C@@H]1NS(=O)(=O)c2cc(Cl)ccc2O[C@@H]1c1ccccc1 | -33.6%
48 | NS(=O)(=O)c1ccc(CNC(=S)NC(=O)c2ccco2)cc1 | 304% (active)
49 | CCOC(=O)c1c(C)[nH]c(C(=O)OCC(=O)N2CCCC2=O)c1C | 24.7%
50 | O=C(NCC(O)c1ccc([N+](=O)[O-])cc1)C1CCCCC1 (stereo not drawn) | 2.53%

Row | Compound | activation
51 | CCCCN1CC(COCc2ccccc2)OCCS1(=O)=O (stereo not drawn) | 17.3%
52 | COc1ccc(NC(=O)/C(N=Nc2cccc(S(=O)(=O)Nc3ccc(SC(F)F)cc3)c2)=C(\C)O)cc1 | 19.4%
53 | Oc1cccc(CCc2ccccn2)c1 | 0.288%
54 | COc1ccc(CNC(=O)COC(=O)C2=Cc3ccccc3OC2)cc1 | 3.54%
55 | CSCCC(NC(=O)COc1ccccc1)C(=O)N1CCN(c2cccc(C(F)(F)F)c2)CC1 (stereo not drawn) | -13.3%
56 | CCOc1cc(C(=O)N(Cc2ccccc2)c2ccc(C)cc2)ccc1OCC(=O)N1CCOCC1 | -5.71%
57 | CCCCOC(=O)c1[nH]c(C)c(C(=O)OC)c1C | 176% (active)
58 | COC(=O)Cc1c(-c2[nH]c3ccccc3c2CC(=O)OC)[nH]c2ccccc12 | -37.9%
59 | CN1CCOC1c1ccc(C2OCCN2C)cc1 (stereo not drawn) | 6.99%
60 | COc1ccccc1N(CC(=O)Nc1c(C)n(C)n(-c2ccccc2)c1=O)S(=O)(=O)c1ccccc1 | 12%
61 | NC(=NC(=O)c1ccccc1)N1CCOCC1 | 1.4%
62 | O=C(COC(=O)c1ccc(O)cc1O)NC(=O)c1ccccc1 | 38.7%
63 | C=CCOC(=O)N1CCC2CC1c1cc(-c3ccc(OC)cc3)ccc12 (stereo not drawn) | 4.14%
64 | COc1cc(NC(=S)NCc2ccc(S(N)(=O)=O)cc2)cc(OC)c1 | 1.73%
65 | O=C(NNS(=O)(=O)c1ccc([N+](=O)[O-])cc1)C1CCCCC1 | 62.5% (active)
66 | Cc1csc(NC(=O)C2=COCCO2)n1 | 11%
67 | COc1cc(/C=C/c2ccc(/C=C/c3cc(OC)c(OC)c(OC)c3)cc2)cc(OC)c1OC | -51.2%
68 | COc1ccccc1N1CCN(C(=O)c2ccc(NC3=NC4CS(=O)(=O)CC4S3)cc2)CC1 (stereo not drawn) | 14.4%
69 | COc1ccc(S(=O)(=O)N2C[C@H]3CON(C)[C@H]3C[C@H]2c2cccc(Br)c2)cc1 | 7.88%
70 | NNc1cccc(C=Cc2ccccc2)cc1=O | -16.6%
71 | CC/C(=C(/c1ccccc1)c1ccc(OCC[N+](C)(C)C)cc1)c1ccccc1 | 44.1%
72 | O=C1NC(c2ccccc2)Cc2ccncc21 (stereo not drawn) | 37.2%
73 | NC(=O)c1ncn([C@@H]2O[C@H](CNCc3cnc(N4CCOCC4)s3)[C@@H](O)[C@H]2O)n1 | -12%
74 | CC(=NNC(=S)N1CCCCCC1)c1ccccn1 | -22.4%
75 | CCCCC(=O)NC(c1ccc(OC)c(OC)c1)c1ccc2cccnc2c1O (stereo not drawn) | -3.38%

Row | Compound | activation
76 | Cc1cc([N+](=O)[O-])ccc1NS(=O)(=O)c1ccccc1 | 11.2%
77 | COc1cccc(CNC(=O)CN(C)S(=O)(=O)c2ccc3c(c2)c(=O)n(C)c(=O)n3C)c1 | -3.22%
78 | COC1=CC(=O)OC(C)(c2ccccc2)C1 (stereo not drawn) | -8.07%
79 | c1ccc(C(=NNc2nc3ccccc3s2)c2ccccn2)cc1 | -40.5%
80 | Cc1ccccc1N(C(=O)CNC(=O)c1cccs1)C(C(=O)NC1CCCC1)c1ccncc1 (stereo not drawn) | 4.44%
81 | OC(COc1ccccc1)CN1CCN(c2cccc(Cl)c2)CC1 (stereo not drawn) | -8.42%
82 | O=C1C(Cl)=C(Oc2ccccc2)C(=O)c2ccccc21 | -13.1%
83 | O=C1CC(c2ccccc2)C(=O)N2C(=O)CC(c3ccccc3)C(=O)N12 (stereo not drawn) | 16.5%
84 | O=C(NNS(=O)(=O)c1ccc(F)cc1)c1ccc([N+](=O)[O-])cc1Cl | 4.85%
85 | O=C1CC(C(=O)O)NC(=S)N1 (stereo not drawn) | 3.49%
86 | O=C1C(=O)N(c2ccccc2)C(c2ccccc2)C1c1ccccc1 (stereo not drawn) | -3.47%
87 | C1=C(N2CCOCC2)/C(=C/c2nc3ccccc3[nH]2)CC1 | 6.52%
88 | CN(C(=O)c1cccc(NC(=O)Cc2ccc(NC(=O)C3CCCN(C(=O)C4CCCC4)C3)cc2)c1)C1CCC1 (stereo not drawn) | -86.9%
89 | O=C(NCCc1ccccc1)c1cccc(NC(=O)c2ccccc2)c1 | -9.83%
90 | CCC(c1nnnn1C1CCCC1)N1CCN(C(=O)c2ccco2)CC1 (stereo not drawn) | 3.81%
91 | NC(=O)c1ncn([C@@H]2O[C@H](CN=C3NS(=O)(=O)c4ccccc43)[C@@H](O)[C@H]2O)n1 | 74.1% (active)
92 | COc1ccc(C(CNC(=O)c2cccc(S(=O)(=O)Nc3ccc(Br)cc3)c2)N(C)C)cc1 (stereo not drawn) | 24.3%
93 | CC1CN(Cc2ccco2)C(=S)N(c2ccccc2)C1=O (stereo not drawn) | 33.1%
94 | Oc1ccc(-c2nc3ccccc3nc2-c2ccc(O)cc2O)c(O)c1 | -26%
95 | CCOc1cc(C2C(C(=O)c3ccco3)=C(O)C(=O)N2Cc2ccccc2)ccc1O (stereo not drawn) | 21.9%
96 | COc1cccc(/C=N/Nc2ccc(S(=O)(=O)Nc3ccccc3C(=O)O)cc2[N+](=O)[O-])c1O | 4.5%
97 | COc1cc(S(=O)(=O)N2CCN(C(=O)C3CC3)CC2)ccc1NC(C)=O | 60.7% (active)
98 | COc1ccc2nc(N3C(=O)C(O)=C(C(=O)c4ccco4)C3c3ccco3)sc2c1 (stereo not drawn) | 2.11%
